Measurements taken from ChEMBL document CHEMBL1671628, “Cell density and cell aging as factors modulating antifungal resistance of Candida albicans biofilms” (2008).
Converted amounts (≈) assume the structure as drawn.

Experiments:
Candida albicans [1] = assay: Antifungal activity against 10^7 cells/ml Candida albicans ATCC 90028 planktonic cells by XTT reduction assay; assay type: functional
Outline: (§1)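 High-density planktonic suspensions (10^7 or 10^8 cells/ml) added to serially double-diluted drugs as in the NCCLS setup, run in parallel in RPMI 1640 + 2% glucose and YNB + 100 mM glucose. Viability read by XTT (1 mg/ml) with menadione (0.4 mM stock, 5:1), 3 h dark at 37°C, A490 minus blank wells. MIC50 = lowest concentration giving 50% reduction versus drug-free control.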

Candida albicans [2] = assay: Antifungal activity against 10^7 cells/ml wild-type Candida albicans BF-1 planktonic cells by XTT reduction assay; assay type: functional; outline: as §1
Candida albicans [3] = assay: Antifungal activity against 10^8 cells/ml Candida albicans ATCC 90028 planktonic cells by XTT reduction assay; assay type: functional; outline: as §1
Candida albicans [4] = assay: Antifungal activity against 10^8 cells/ml wild-type Candida albicans BF-1 planktonic cells by XTT reduction assay; assay type: functional
Outline: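 Planktonic suspensions at 1 × 10^8 cells/ml added to twofold serial drug dilutions in 96-well plates (NCCLS format). Run in parallel in RPMI 1640 + 2% glucose and YNB + 100 mM glucose. Readout by XTT reduction: XTT–menadione in PBS, 3 h at 37°C in the dark, A490 minus blank. MIC50 is 50% reduction vs drug-free control.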

Candida albicans [5] = assay: Antifungal activity against 24 hrs cultures of 10^7 cells/ml Candida albicans ATCC 90028 biofilms by XTT reduction assay; assay type: functional; conditions: ATCC 90028, 24 h
Outline: (§2)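 Washed late-exponential cells at 1 × 10^7 cells/ml in YNB + 100 mM glucose were adhered 1.5 h at 37°C with shaking at 75 rpm, washed, then grown 24 or 48 h at 37°C, 75 rpm. Biofilms were washed and exposed 24 or 48 h at 37°C to twofold dilutions in RPMI + 2% glucose. Read by XTT at A490. MIC50 is 50% reduction vs drug-free control. Three experiments, four replicates.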

Candida albicans [6] = assay: Antifungal activity against 24 hrs cultures of 10^7 cells/ml wild-type Candida albicans BF-1 biofilms by XTT reduction assay; assay type: functional; conditions: BF-1, 24 h; outline: as §2
Candida albicans [7] = assay: Antifungal activity against 10^3 cells/ml Candida albicans SC5314 by NCCLS method; assay type: functional
Outline: (§3)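 Planktonic broth microdilution per NCCLS (CLSI): inoculum from 24-h SDA cultures adjusted to 0.5 McFarland at 520 nm, diluted in RPMI 1640 to about 0.5 × 10^3 to 2.5 × 10^3 cells/ml. Cells exposed to twofold drug dilutions, incubated 35°C for 48 h, then MIC read. Three separate occasions.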

Candida albicans [8] = assay: Antifungal activity against 10^8 cells/ml Candida albicans SC5314 planktonic cells by XTT reduction assay; assay type: functional; outline: as §1
Candida albicans [9] = assay: Antifungal activity against 24 hrs cultures of 10^7 cells/ml Candida albicans SC5314 biofilms by XTT reduction assay; assay type: functional; conditions: SC5314, 24 h; outline: as §2
Candida albicans [10] = assay: Antifungal activity against 24 hrs cultures of 10^7 cells/ml Candida albicans ATCC 90028 planktonic cells by XTT reduction method; assay type: functional; conditions: ATCC 90028, 24 h
Outline: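 Standard 1 × 10^7 cells/ml suspension in YNB + 100 mM glucose propagated planktonically 24 h alongside age-matched biofilms, then exposed to twofold drug dilutions. Metabolic activity read by XTT–menadione reduction, 3 h dark, 37°C, A490 background-subtracted. MIC50 is the 50% reduction point versus drug-free control.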

Candida albicans [11] = assay: Antifungal activity against 24 hrs cultures of 10^7 cells/ml Candida albicans BF-1 planktonic cells by XTT reduction method; assay type: functional; conditions: BF-1, 24 h
Outline: (§4)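 Age-matched planktonic cultures were grown from the same 1 × 10^7 cells/ml YNB + 100 mM glucose suspension under the biofilm conditions for 24 or 48 h. They were tested against twofold drug dilutions by XTT reduction (3 h at 37°C in the dark, A490 minus blank). MIC50 is 50% reduction vs drug-free control.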

Candida albicans [12] = assay: Antifungal activity against 48 hrs cultures of 10^7 cells/ml Candida albicans ATCC 90028 planktonic cells by XTT reduction method; assay type: functional; conditions: ATCC 90028, 48 h; outline: as §4
Candida albicans [13] = assay: Antifungal activity against 48 hrs cultures of 10^7 cells/ml Candida albicans BF-1 planktonic cells by XTT reduction method; assay type: functional; conditions: BF-1, 48 h; outline: as §4
Candida albicans [14] = assay: Antifungal activity against 24 hrs cultures of 10^7 cells/ml Candida albicans ATCC 90028 biofilms by XTT reduction method; assay type: functional; conditions: ATCC 90028, 24 h; outline: as §2
Candida albicans [15] = assay: Antifungal activity against 24 hrs cultures of 10^7 cells/ml Candida albicans BF-1 biofilms by XTT reduction method; assay type: functional; conditions: BF-1, 24 h; outline: as §2
Candida albicans [16] = assay: Antifungal activity against 48 hrs cultures of 10^7 cells/ml Candida albicans ATCC 90028 biofilms by XTT reduction method; assay type: functional; conditions: ATCC 90028, 48 h; outline: as §2
Candida albicans [17] = assay: Antifungal activity against 48 hrs cultures of 10^7 cells/ml Candida albicans BF-1 biofilms by XTT reduction method; assay type: functional; conditions: BF-1, 48 h; outline: as §2
Candida albicans [18] = assay: Antifungal activity against 24 hrs cultures of 10^7 cells/ml biofilm-derived Candida albicans ATCC 90028 planktonic cells hrs by XTT reduction method; assay type: functional; conditions: ATCC 90028, 24 h
Outline: (§5)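 Biofilms grown from 1 × 10^7 cells/ml (YNB + 100 mM glucose, 1.5 h adherence, 37°C, 75 rpm) for 24 or 48 h, washed, scraped and moved to wells of serially double-diluted drugs. Incubated with drug 24 or 48 h, then XTT–menadione read at 490 nm. MIC50 = 50% reduction versus drug-free control.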

Candida albicans [19] = assay: Antifungal activity against 24 hrs cultures of 10^7 cells/ml biofilm-derived Candida albicans BF-1 planktonic cells hrs by XTT reduction method; assay type: functional; conditions: BF-1, 24 h
Outline: (§6)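 Biofilms grown 24 or 48 h from 1 × 10^7 cells/ml were washed, scraped and transferred into plates of twofold serially diluted drugs. They were incubated 24 or 48 h. MIC was read by XTT reduction (3 h at 37°C in the dark, A490 minus blank) as 50% reduction vs drug-free control.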

Candida albicans [20] = assay: Antifungal activity against 48 hrs cultures of 10^7 cells/ml biofilm-derived Candida albicans ATCC 90028 planktonic cells hrs by XTT reduction method; assay type: functional; conditions: ATCC 90028, 48 h; outline: as §6
Candida albicans [21] = assay: Antifungal activity against 48 hrs cultures of 10^7 cells/ml biofilm-derived Candida albicans BF-1 planktonic cells hrs by XTT reduction method; assay type: functional; conditions: BF-1, 48 h; outline: as §5
Candida albicans [22] = assay: Ratio of MIC for 10^8 cells/ml wild-type Candida albicans BF-1 to MIC for 10^7 cells/ml wild-type Candida albicans BF-1 grown as planktonic cells; assay type: functional; outline: as §1
Candida albicans [23] = assay: Antifungal activity against 10^3 cells/ml Candida albicans ATCC 90028 by NCCLS method; assay type: functional; outline: as §3
Candida albicans [24] = assay: Antifungal activity against 10^3 cells/ml wild-type Candida albicans BF-1 by NCCLS method; assay type: functional; outline: as §3
Candida albicans [25] = assay: Antifungal activity against 10^5 cells/ml Candida albicans ATCC 90028 by EUCAST method; assay type: functional
Outline: (§7)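 EUCAST AFST planktonic broth microdilution: RPMI 1640 plus 2% glucose, inoculum 0.5 × 10^5 to 2.5 × 10^5 cells/ml, twofold drug dilutions. Performed on three different occasions.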

Candida albicans [26] = assay: Antifungal activity against 10^5 cells/ml wild-type Candida albicans BF-1 by EUCAST method; assay type: functional; outline: as §7
Candida albicans [27] = assay: Antifungal activity against 48 hrs cultures of 10^8 cells/ml Candida albicans ATCC 90028 biofilms by XTT reduction assay; conditions: ATCC 90028, 48 h
Candida albicans [28] = assay: Antifungal activity against 48 hrs cultures of 10^8 cells/ml wild-type Candida albicans BF-1 biofilms by XTT reduction assay; conditions: BF-1, 48 h

Structure (SMILES) | MIC (Candida albicans [1]) [µg/mL] | MIC (Candida albicans [2]) [µg/mL] | MIC (Candida albicans [3]) [µg/mL] | MIC (Candida albicans [4]) [µg/mL] | MIC (Candida albicans [5]) [µg/mL] | MIC (Candida albicans [6]) [µg/mL] | MIC (Candida albicans [7]) [µg/mL] | MIC (Candida albicans [8]) [µg/mL] | MIC (Candida albicans [9]) [µg/mL] | MIC (Candida albicans [10]) [µg/mL] | MIC (Candida albicans [11]) [µg/mL] | MIC (Candida albicans [12]) [µg/mL] | MIC (Candida albicans [13]) [µg/mL] | MIC (Candida albicans [14]) [µg/mL] | MIC (Candida albicans [15]) [µg/mL] | MIC (Candida albicans [16]) [µg/mL] | MIC (Candida albicans [17]) [µg/mL] | MIC (Candida albicans [18]) [µg/mL] | MIC (Candida albicans [19]) [µg/mL] | MIC (Candida albicans [20]) [µg/mL] | other results
CC(=O)N1CCN(c2ccc(OCC3COC(Cn4ccnc4)(c4ccc(Cl)cc4Cl)O3)cc2)CC1 (stereo not given) [KETOCONAZOLE] | 8 (≈ 15.1 µM) | 16 (≈ 30.1 µM) | 64 (≈ 120 µM) | > 64 | 64 (≈ 120 µM) | > 64 | 0.125 (≈ 0.235 µM) | > 64 | > 64 | 8 (≈ 15.1 µM) | 16 (≈ 30.1 µM) | > 64 | > 64 | > 64 | > 64 | > 64 | > 64 | > 64 | > 64 | > 64 | MIC (Candida albicans [21]): > 64 µg/mL; Ratio (Candida albicans [22]): 256; MIC (Candida albicans [23]): 0.125 µg/mL (≈ 0.235 µM); MIC (Candida albicans [24]): 0.125 µg/mL (≈ 0.235 µM); MIC (Candida albicans [25]): 0.125 µg/mL (≈ 0.235 µM); MIC (Candida albicans [26]): 0.125 µg/mL (≈ 0.235 µM); MIC (Candida albicans [27]): 64 µg/mL (≈ 120 µM); MIC (Candida albicans [28]): > 64 µg/mL
C[C@@H]1[C@H](O)[C@@H](C)/C=C/C=C/C=C/C=C/C=C/C=C/C=C/[C@H](O[C@@H]2O[C@H](C)[C@@H](O)[C@H](N)[C@@H]2O)C[C@@H]2O[C@](O)(C[C@@H](O)C[C@@H](O)[C@H](O)CC[C@@H](O)C[C@@H](O)CC(=O)O[C@H]1C)C[C@H](O)[C@H]2C(=O)O [AMPHOTERICIN B] | 0.23 (≈ 0.249 µM) | 0.46 (≈ 0.498 µM) | 0.46 (≈ 0.498 µM) | 0.93 (≈ 1.01 µM) | 15 (≈ 16.2 µM) | 30 (≈ 32.5 µM) | 0.23 (≈ 0.249 µM) | 0.46 (≈ 0.498 µM) | 32 (≈ 34.6 µM) | 0.46 (≈ 0.498 µM) | 0.93 (≈ 1.01 µM) | 0.46 (≈ 0.498 µM) | 0.93 (≈ 1.01 µM) | 16 (≈ 17.3 µM) | 32 (≈ 34.6 µM) | 16 (≈ 17.3 µM) | 32 (≈ 34.6 µM) | 0.46 (≈ 0.498 µM) | 1.87 (≈ 2.02 µM) | 1.87 (≈ 2.02 µM) | MIC (Candida albicans [21]): 3.75 µg/mL (≈ 4.06 µM); MIC (Candida albicans [23]): 0.23 µg/mL (≈ 0.249 µM); MIC (Candida albicans [24]): 0.23 µg/mL (≈ 0.249 µM); MIC (Candida albicans [25]): 0.23 µg/mL (≈ 0.249 µM); MIC (Candida albicans [26]): 0.23 µg/mL (≈ 0.249 µM); MIC (Candida albicans [27]): 15 µg/mL (≈ 16.2 µM); MIC (Candida albicans [28]): 30 µg/mL (≈ 32.5 µM)
